Data taken from PubChem BioAssay AID463191 (Sanford-Burnham Center for Chemical Genomics, 2010).
Active and inactive are the calls of the source.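 How the source made its calls: active means compounds whose mean IC50 across repeat dose response tests falls below a set limit; inactive means the rest.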

tested on: AML12 mouse hepatocytes, BODIPY lipid droplet imaging; experiment: potency against lipid droplet buildup in liver cells – imaging, AML12 mouse hepatocytes, high-content, dose response (AID 463191); settings: cells loaded with 100 µM oleic acid
How it was run: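 System – AML12 mouse hepatocyte cell line, lipid droplet imaging · Reagent – oleic acid at 100 µM final for lipid loading · Compound dosing – 7 doses, 0.5–32 µM, 0.32% DMSO · Schedule – cells grown about 20 h at 37 °C, then overnight compound exposure · Read-out – IC50 from per-cell lipid droplet intensity · Replication – duplicate points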

| Compound | IC50 |
| --- | --- |
| COc1ccc(NC(=O)CSc2nc3ccccc3nc2N2CCCCC2)cc1 | 1180 nM |
| CCCCCCn1c(N2CCN(c3ccccc3)CC2)nc2c1c(=O)[nH]c(=O)n2C | 2460 nM |
| CCc1c(C#N)c(SCCC(=O)Nc2ccc(OC)cc2)nc2c1C(=O)CC(C)(C)C2 | 5310 nM (inactive) |
| C/C(=N\Nc1ccc(S(=O)(=O)Nc2ccccc2)cc1[N+](=O)[O-])c1ccc(N2CCOCC2)cc1 | 1280 nM |
| COc1ccc(C2(c3ccc(OC)cc3)NC(=O)N(CC(=O)Nc3ccc(OC)c(OC)c3)C2=O)cc1 | 6860 nM (inactive) |
| CC1CCN(C2=C(NS(=O)(=O)c3ccc(Br)cc3)C(=O)c3ccccc3C2=O)CC1 | 703 nM |
| CCCCc1ccc(NC(=O)CSc2nnc(C)c(=O)n2N)cc1 | 1270 nM |
| Cc1ccc(-n2nc3c(=O)n(CC(=O)NCCCc4ccccc4)nc(C)c3c2C)cc1 | 4240 nM |
| CCOc1ccc(CCNC(=O)COC(=O)c2cc(OC)cc(OC)c2)cc1OCC | 6120 nM (inactive) |
| CCCC1(c2ccccc2)NC(=O)N(CC(=O)Nc2cc(C)ccc2OC)C1=O (stereo not given) | > 32000 nM (inactive) |
| CCOc1ccc(CCNC(=O)CCNC(=O)c2ccccc2Cl)cc1OCC | 5880 nM (inactive) |
| COc1ccc(C(=O)OC(C)C(=O)NC(C)CCc2ccccc2)cc1OC (stereo not given) | 2560 nM |
| CCOc1ccc(CCNC(=O)C2(c3ccccc3)CC2)cc1OCC | 3910 nM |
| COc1ccc(OC)c(NC(=O)Cc2coc3ccc4ccccc4c23)c1 | 11400 nM (inactive) |
| CCOc1ccc(CCNC(=O)CCc2nnc3ccc(N4CCCC4)nn23)cc1OCC | 1810 nM |
| COc1ccc(-c2csc(NC(=O)c3ccc(OCC(=O)N4CCOCC4)c(OC)c3)n2)cc1 | 782 nM |
| CCCc1nc2ccccc2c(C(=O)OC(C)C(=O)NCc2ccc3c(c2)OCO3)c1CC (stereo not given) | 1970 nM |
| CCOc1ccccc1NC(=O)CCCNC(=O)Cn1cnc2sc(C)c(C)c2c1=O | 7090 nM (inactive) |
| CCC(C(=O)NCc1cccc(C)c1)n1nc(C)c2c(C)n(-c3ccccc3)nc2c1=O (stereo not given) | 6770 nM (inactive) |
| COc1ccc(CCNC(=O)c2cc3c(F)cccc3s2)cc1OC | 5420 nM (inactive) |
| CCOc1ccc(CCNC(=O)COc2cc(=O)n(C)c3ccccc23)cc1OCC | 3950 nM |
| CC1CCCN(C(=O)c2ccc3c(c2NCCO)C(=O)c2ccccc2C3=O)C1 (stereo not given) | 765 nM |
| CCOc1ccc(CCNC(=O)Nc2cccc(OC)c2)cc1OCC | < 500 nM |
| CCOc1ccc(CCNC(=O)CN2C(=O)NC3(CCCC3)C2=O)cc1OCC | 1070 nM |
| COc1ccc(-c2csc(NNC3=NCCCCC3)n2)cc1 | 1420 nM |

| Compound | IC50 |
| --- | --- |
| CCOc1ccc(CCNC(=O)c2cc3sc(Cl)cc3n2C)cc1OCC | < 500 nM |
| CCC(C)(C)NC(=O)C(c1ccc(OC)cc1)N(Cc1ccccc1)C(=O)CCC(=O)Nc1cc(C)on1 (stereo not given) | 3420 nM |
| CCOc1ccc(CCNC(=O)Cn2cccc2C(=O)c2ccccc2C)cc1OCC | 867 nM |
| Cc1cc(N2CCOCC2)n2nc(C)c(-c3ccc(Cl)cc3)c2n1 | 1310 nM |
| COc1ccc(CC(=O)Nc2oc(-c3ccccc3)c(-c3ccccc3)c2C#N)cc1OC | 1260 nM |
| CCCCn1c(N)c(-c2nc3ccccc3s2)c2c([N+](=O)[O-])nn(CC)c(=O)c21 | 9330 nM (inactive) |
| CCCCCCn1c(SCC(=O)Nc2cc(C)on2)nc2ccccc2c1=O | 750 nM |
| COc1ccc(C(C(=O)NC(C)(C)C)N(Cc2ccc(F)cc2)C(=O)CCC(=O)Nc2cc(C)on2)cc1 (stereo not given) | 2040 nM |
| CCOc1ccc(CCNC(=O)CCc2nc(-c3ccc(OC)cc3)no2)cc1OCC | 782 nM |
| O=C(NC1CCCc2c1cnn2-c1cc(F)cc(F)c1)c1ccccn1 (stereo not given) | 1550 nM |
| Cc1cc(N2CCOCC2)n2nc(C)c(-c3ccccc3Cl)c2n1 | 1050 nM |
| COc1ccc(C(=O)OC(C)C(=O)Nc2cc(C(F)(F)F)ccc2Cl)c(OC)c1OC (stereo not given) | 850 nM |
| CCNC(=S)N1CCc2cc(OC)c(OC)cc2C1COc1ccc(F)cc1 (stereo not given) | 2280 nM |
| Cc1ccc(CNC(=O)c2ccc(N3CCC4(CC3)CC(c3ccccc3)=NO4)c(N)c2)cc1 | 3450 nM |
| CCOC(=O)c1ccc(NC(=O)CSc2nc3c(c(=O)n2-c2ccccc2OC)SCC3)cc1 | 1840 nM |
| Cc1ccc(-n2nc3c(=O)n(CC(=O)NC4CCCCC4)nc(C)c3c2C)cc1 | 4730 nM |
| CCC(C)(C)NC(=O)C(c1ccc(OC)cc1)N(Cc1cccs1)C(=O)CCC(=O)Nc1cc(C)on1 (stereo not given) | 2240 nM |
| CC(C)Oc1ccc(C(=O)OC(C)C(=O)Nc2nc(-c3cccc([N+](=O)[O-])c3)cs2)cc1 (stereo not given) | 866 nM |
| CCCN1C(=O)/C(=C\C=C2\N(CC)c3ccccc3C2(C)C)SC1=S | < 500 nM |
| CCOc1ccc(CCNC(=O)CSc2cc(=O)n(CC)c3ccccc23)cc1OCC | 1100 nM |
| CCCc1cc(N2CCCC2)n2nc(C)c(-c3ccccc3)c2n1 | 1100 nM |
| Cc1ccc(-n2nc3c(=O)n(CC(=O)NC(C)CCc4ccccc4)nc(C)c3c2C)cc1 (stereo not given) | 581 nM |
| CCOc1ccc(CCNC(=O)CCc2nnc3ccc(N4CCCCC4)nn23)cc1OCC | 582 nM |
| CCOc1ccc(C2=NNC(c3cccs3)=Nc3ccc(OC)cc32)cc1OCC | 8700 nM (inactive) |
| COc1ccc(C2(c3ccc(OC)cc3)NC(=O)N(CC(=O)Nc3ccccc3C)C2=O)cc1 | 1520 nM |

| Compound | IC50 |
| --- | --- |
| CCOc1ccc(C(=O)OCC(=O)Nc2cc(C)on2)cc1OCC | 1800 nM |
| CCOc1ccc(CCNC(=O)c2cccs2)cc1OCC | 2350 nM |
| O=C1C(NS(=O)(=O)c2cccs2)=C(N2CCN(c3cccc(C(F)(F)F)c3)CC2)C(=O)c2ccccc21 | 751 nM |
| CCOc1ccc(NC(=O)CCSc2nc3c(c(CC)c2C#N)C(=O)CC(C)(C)C3)cc1 | 1770 nM |
| CC(C)(C)c1ccc(-c2csc(NNC3=NCCCCC3)n2)cc1 | 2090 nM |
| CCOc1ccc(CCNC(=O)CSc2cc(=O)n(C)c3ccccc23)cc1OCC | 823 nM |
| COc1ccc(C(=O)OCC(=O)NC(C)CCc2ccccc2)cc1OC (stereo not given) | 11700 nM (inactive) |
| COc1cccc(NC(=O)CSc2nc3ccccc3nc2N2CCCC2)c1 | 5260 nM (inactive) |
| c1ccc(-c2csc(NNC3=NCCCCC3)n2)cc1 | 702 nM |
| CCOc1ccc(CCNC(=O)c2cc(-c3ccccc3)c(N3CCOCC3)s2)cc1OCC | < 500 nM |
| CCOc1ccc(CCNC(=O)COC(=O)/C=C/c2ccc(C)o2)cc1OCC | 7620 nM (inactive) |
| CC1Cc2cc(S(=O)(=O)NCCC(=O)N(C)Cc3ccccc3)ccc2N1C(=O)C1CC1 (stereo not given) | 7520 nM (inactive) |
| CCOc1ccc(CCNC(=O)CCCn2c(=O)c3cccn3c3cccnc32)cc1OCC | 1880 nM |
| CCC(C)(C)NC(=O)C(c1ccc(OC)cc1)N(CC1CCCO1)C(=O)CCC(=O)Nc1cc(C)on1 (stereo not given) | 3440 nM |
| COc1ccc(C(=O)CCC(=O)NCCc2c[nH]c3ccccc23)cc1OC | 2120 nM |
| CCOc1ccc(CCNC(=O)C2CC=CCC2C(=O)OC(C)C)cc1OCC (stereo not given) | 746 nM |
| Cc1cc(C)cc(NC(=O)CCC(=O)Nc2cc(C)on2)c1 | 7620 nM (inactive) |
| CCn1cc(CCCC(=O)NCc2cccc(OC)c2)c2ccccc21 | 6430 nM (inactive) |
| Cc1cccc(NC(=O)CSc2nnc(C)c(=O)n2N)c1 | 6650 nM (inactive) |
| CCn1cc(CCCC(=O)NCc2ccccc2OC)c2ccccc21 | 4000 nM |
| CCOc1ccc(CCNC(=O)CCC(=O)N2CCOc3ccc(C)cc32)cc1OCC | 1440 nM |
| Cc1ccc(-n2nc3c(=O)n(C(C)C(=O)NCCC4=CCCCC4)nc(C)c3c2C)cc1 (stereo not given) | 3870 nM |
| CCOc1ccc(C(=O)OCC(=O)Nc2nc(OC)cc(OC)n2)cc1OCC | 1120 nM |
| CCOc1ccccc1NC(=O)CCC(=O)Nc1ccccc1OCC | 4180 nM |
| COc1ccc(CCNC(=O)c2ccc(CNc3nc(=S)[nH]c4ccccc34)cc2)cc1OC | 1280 nM |

| Compound | IC50 |
| --- | --- |
| CCOc1ccc(CCNC(=O)CSc2cc(=O)n(C)c3cc(Cl)ccc23)cc1OCC | 708 nM |
| CCOC(=O)N1CCN(C(=O)CSCC(=O)Nc2nc(-c3ccc(-c4ccccc4)cc3)cs2)CC1 | 14200 nM (inactive) |
| CCOc1ccc(CCNC(=O)Cn2nc(C)n3cccc3c2=O)cc1OCC | 2000 nM |
| COc1cc(NC(=O)c2cccs2)c(OC)cc1NC(=O)CCC(=O)Nc1ccc(C)cc1 | 790 nM |
| CCOc1ccc(CCNC(=O)COC(=O)c2cc(OC)c(OC)c(OC)c2)cc1OCC | 559 nM |
| CCCCNC(=O)c1ccc2c(c1)N(C)C(=O)c1ccccc1S2 | 6880 nM (inactive) |
| CCN(CC(=O)Nc1ccccc1C(F)(F)F)C(=O)c1cc(-c2cccs2)nn1-c1ccccc1 | 2030 nM |
| CCOc1ccc(CCNC(=O)CN2CCN(Cc3ccc(F)cc3)C2=O)cc1OCC | 1830 nM |
| CCOc1cc(CNC(=O)CCCn2c(=O)c3cccn3c3cccnc32)cc(OCC)c1OCC | 540 nM |
| O=C(NCc1ccc2c(c1)OCO2)c1cc(-c2ccccc2)c(N2CCOCC2)s1 | 715 nM |
| O=C(Nc1nc(-c2ccc(-c3ccccc3)cc2)cs1)C1CCCO1 (stereo not given) | 2230 nM |
| COc1ccc(C2(c3ccc(OC)cc3)NC(=O)N(CC(=O)Nc3cc(C)ccc3OC)C2=O)cc1 | < 500 nM |
| c1cc2c(cc1-c1csc(NNC3=NCCCCC3)n1)OCCO2 | 1070 nM |
| CCOc1ccccc1NC(=O)N1CCC(C(=O)c2ccc(F)cc2)CC1 | 4480 nM |
| CC1CC(C)CN(C(=O)c2ccc3c(c2NCCO)C(=O)c2ccccc2C3=O)C1 (stereo not given) | 687 nM |
| COc1ccc(C(C(=O)NC2CCCC2)N(CCC(C)C)C(=O)CCC(=O)Nc2cc(C)on2)cc1 (stereo not given) | 5900 nM (inactive) |
| COc1ccc(C(=O)OCC(=O)NC(C)CCc2ccccc2)c(OC)c1 (stereo not given) | 10600 nM (inactive) |
| COCc1ccc(C(=O)NC2CCCc3c2cnn3-c2ccc(C)c(C)c2)o1 (stereo not given) | 2440 nM |
| O=C(CSCC(=O)N1CCCc2ccccc21)Nc1nc(-c2ccccc2)cs1 | 4240 nM |
| CCOc1ccc(CCNC(=O)Cn2cccc2C(=O)c2ccccc2)cc1OCC | 1640 nM |
| CC(=O)Nc1ccc(-c2csc(NC(=O)Cc3ccccc3F)n2)cc1 | 5100 nM (inactive) |
| CCOc1ccc(C(C)NC(=O)Cc2ccccc2F)cc1OCC (stereo not given) | 6250 nM (inactive) |
| CCOc1ccc(CCNC(=O)CCC(=O)N2CCSc3ccccc32)cc1OCC | < 500 nM |
| CCOc1ccc(CCNC(=O)CN2C(=O)NC(CCSC)C2=O)cc1OCC (stereo not given) | 1260 nM |
| CC1=C(C(=O)NC2CCCc3c2cnn3-c2cccc(C)c2C)OCCO1 (stereo not given) | 11800 nM (inactive) |
